In the RNAGym collection of RNA variant scans (doi:10.1126/science.aae0568):
Variants at the floor of the assay were thinned out.

B1: tRNA (parent)
chain: GUUCCGUUGGCGUAAUGGUAACGCGUCUCCCUCCUAAGGAGAAGACUGCGGGUUCGAGUCCCGUACGGAACG

Variants of: B1
Assay: yeast fitness relative to wild type (ratio to wild type); higher = fitter; tRNA-Arg(CCU), competitive growth, 37 C, YPD
Procedure, shortened: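 A pool of Saccharomyces cerevisiae strains, each with a tRNA-Arg(CCU) gene variant at the native genomic locus, was competed in YPD at 37°C for 24 hours across six parallel replicates. The variants had been chemically synthesised at a 3% per-site mutation rate over 69 sites, and gene amplicons before and after competition were read by 100-nucleotide paired-end sequencing. Darwinian fitness relative to wild type rested on changes in genotype frequencies. Genotypes required ≥ 100 starting reads, and estimates < 0.5 were set to 0.5.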

| Variant | yeast fitness |
| --- | --- |
| C30G G44A G48A G58A | ≤ 0.5 |
| C30A C61A A65C | 0.578 |
| C31A A37G A65U | 0.629 |
| C30G C33G A69C | 0.544 |
| C30G A57U C60G | ≤ 0.5 |
| C30A G52A A65U | ≤ 0.5 |
| C30G G51C G56U | 0.628 |
| C30G A37C C46G G56A | ≤ 0.5 |
| C30U G50A C61G | ≤ 0.5 |
| C31A A36C | 0.558 |
| C30A G56U A65G | ≤ 0.5 |
| C30U G58A C61G G68C A70U | ≤ 0.5 |
| C30G C33U G58C U64A | 0.56 |
| C30U A43U G51C | ≤ 0.5 |
| C30A U47C | 0.775 |
| C30G A40C U64A | 0.565 |
| C30G C46G C60U A69G | ≤ 0.5 |
| C30G U47C | 0.701 |
| C30G A42G A45G | ≤ 0.5 |
| C30G A37C A45G | 0.633 |
| C30G C33G C34U A42U C55A | ≤ 0.5 |
| C30G A40G C49U | ≤ 0.5 |
| C31A A43C | 0.832 |
| C31A A42G G67A A69U | 0.625 |

| Variant | yeast fitness |
| --- | --- |
| C30G C62A | 0.61 |
| C30G C62G | 0.551 |
| C30G C31A A36G G63C | ≤ 0.5 |
| C30U C46A C66U | 0.83 |
| C30U G44C | 0.662 |
| C30U A45U | 0.955 |
| C30U C61U G63A A65G | ≤ 0.5 |
| C30A C66A | 0.636 |
| C30U U47G | 0.588 |
| C30U U47A | 0.695 |
| C30U A40G C49U | 0.632 |
| C30U G48C G68C | 0.636 |
| C30U U32A A36U A37U | ≤ 0.5 |
| C30U G39C | 0.682 |
| C30U A45C G48A G58A G67U | ≤ 0.5 |
| C30A G38A G52A C55A A65C | ≤ 0.5 |
| C30U G39A C62U G68C | 0.571 |
| C30U G38C A57G | ≤ 0.5 |
| C30U C33G | 0.691 |
| C30U C33U | 0.669 |
| C30U A36C A65C | 0.615 |
| C30G C33G C60G A70C | ≤ 0.5 |
| C30G A36G A57U A65U C66U | ≤ 0.5 |
| C30U C31A A40U G56A | ≤ 0.5 |

| Variant | yeast fitness |
| --- | --- |
| C30U C33G A65C | 0.577 |
| C30U G52C C66G | 0.707 |
| C30U A36U A70C | ≤ 0.5 |
| C30U C33A G39A | ≤ 0.5 |
| C30G A57U | 0.609 |
| C30G A57G | 0.616 |
| C30U A57U | 0.863 |
| C30U U54A G63A | 0.704 |
| C30G U64A A70C | ≤ 0.5 |
| C30U U47A C66A | ≤ 0.5 |
| C30U U35A C62A | ≤ 0.5 |
| C30U G48C A65G | 0.606 |
| C30G A45G | 0.698 |
| C30G C31U C61G | 0.557 |
| C30U G38C A65G | 0.53 |
| C31A A40C G52A C61A | 0.528 |
| C30G U32G C46G C66U | ≤ 0.5 |
| C30U G48A | 0.861 |
| C30U U32A A36U A37U C62U A69U | ≤ 0.5 |
| C31A A42G A43U G56C | ≤ 0.5 |
| C30G C31G G38C C46G A69C | 0.572 |
| C31A A42U | 0.909 |
| C30G C61U G68A | 0.541 |
| C30G C34U A36U A65U | 0.612 |

| Variant | yeast fitness |
| --- | --- |
| C30G G44A G63A | ≤ 0.5 |
| C30G C46G G52C G68C | ≤ 0.5 |
| C30A G38C C61A | 0.51 |
| C30G C49A U53C G63A C66G | ≤ 0.5 |
| C30A C49A C66U | ≤ 0.5 |
| C30U C46G C49U A69C | ≤ 0.5 |
| C30U C31G C33U A37C A65C | ≤ 0.5 |
| C30A G52A | 0.813 |
| C30A G44A | 0.88 |
| C30U A37C C49U C66U | ≤ 0.5 |
| C30U G39A A40G G67A | ≤ 0.5 |
| C30G U35A C62U | ≤ 0.5 |
| C30U C31U C49A | ≤ 0.5 |
| C30U A57C G63C | ≤ 0.5 |
| C31A A37C G58C | 0.521 |
| C30U U59G | 0.898 |
| C30G A42U A45G | ≤ 0.5 |
| C30G G41C A57U | ≤ 0.5 |
| C30G A42C | 0.631 |
| C30G A42G | 0.626 |
| C30U C31G A37U G48C | ≤ 0.5 |
| C31A A36U U53A | ≤ 0.5 |
| C30G C34U U47A C49A | 0.691 |
| C30G C33A C49A | 0.618 |

| Variant | yeast fitness |
| --- | --- |
| C30G C31G A43G G56C | ≤ 0.5 |
| C30A G41A U47C | 0.559 |
| C30A G51C C55A C66U | ≤ 0.5 |
| C30U A45C G58A G67U | ≤ 0.5 |
| C31A A42C C46U | 0.592 |
| C30G C46A U47G C49A G52A G58C C61U U64G A65G | ≤ 0.5 |
| C30G A57U C60G A65U | 0.531 |
| C30A G44A A45U C62U | ≤ 0.5 |
| C30U G44A C46A | 0.637 |
| C30U G39A C60G | 0.57 |
| C30U C66U | 0.777 |
| C30U C61G A65C | ≤ 0.5 |
| C30A G63C | 0.774 |
| C30U A43C U47G U54G | 0.85 |
| C30A C62U G63A A69G | ≤ 0.5 |
| C30U C31U A57G | 0.75 |
| C30U A42U A43C A70C | ≤ 0.5 |
| C30G A45G G56A | 0.526 |
| C30G A37U C61U | ≤ 0.5 |
| C30A U47C G58A A69U | 0.563 |
| C30A G56A | 1.04 |
| C30A G56C | 0.639 |
| C30A G56U | 0.831 |
| C30G C55U | 0.622 |

| Variant | yeast fitness |
| --- | --- |
| C30G U35A C61U C66G A69U | 0.633 |
| C30U C46U A57U | 0.515 |
| C30A G51C | 0.508 |
| C30A G51A | 0.774 |
| C30U A45U C49G | 0.713 |
| C30A U54A A57C | 0.548 |
| C31A A37C U47C G67A | ≤ 0.5 |
| C30G C31G G38C C46G | 0.768 |
| C30G C34G G63C | ≤ 0.5 |
| C30U G44A G48C A70G | ≤ 0.5 |
| C30A C62G A70U | 0.547 |
| C30U A45U A57C | 0.566 |
| C30G C46A A70G | 0.591 |
| C30G C33G C34U A42U C66U G67C | ≤ 0.5 |
| C30G A42U A45G C61U G67A | ≤ 0.5 |
| C30U C34G G38C A65C | 0.537 |
| C30G U59G C66A | ≤ 0.5 |
| C30U C66G A70G | ≤ 0.5 |
| C30U G51C C61A | 0.635 |
| C30A U47C G67U | ≤ 0.5 |
| C31A A43C A45C | ≤ 0.5 |
| C30G A57U C66U A70U | ≤ 0.5 |
| C30A G48A U64A C66G | 0.611 |
| C30A U53C | 0.82 |

| Variant | yeast fitness |
| --- | --- |
| C30A C61A A69C | 0.609 |
| C30U G50C | 0.69 |
| C30G C49G | 0.635 |
| C31A A37U G67C | 0.575 |
| C30G C31U G56A C62U A69G | ≤ 0.5 |
| C30U A43U U64C | 0.707 |
| C30G C33U | 0.555 |
| C30U U32G A37G G63A | ≤ 0.5 |
| C30U A37G A42G C60G | 0.516 |
| C30U C31U A70C | 0.784 |
| C30G G48A U53C A70U | ≤ 0.5 |
| C30A C62U G63A | ≤ 0.5 |
| C30G C55G U59A U64G | ≤ 0.5 |
| C30U A45C G52C | 0.568 |
| C30G C33U A45U | 0.57 |
| C30U A42C G48C A65C | ≤ 0.5 |
| C30A G67C | 0.841 |
| C30A G67U | 0.671 |
| C30G A43C C60G C66U | ≤ 0.5 |
| C30U A43C | 1.04 |
| C30U A43U | 1.03 |
| C30U U53G | 0.618 |
| C30U U53A | 0.672 |
